The record followed here is PubChem BioAssay.

Molecules are shown by their SMILES. Activity calls are given as the source filed them.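 Rule for the calls, unless noted: active = GFP response above 150% of the DMSO level; inconclusive = fewer than 70 events counted for a yeast strain; inactive = the rest.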

Assay [1] can be described thus: hit retest on RPL19A-GFP reporter strain – cell-based, S. cerevisiae, flow cytometry, cherry picks, mother/daughter gates, confirmation (AID 2270;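 active = GFP response below 50% of the DMSO control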). Conditions: 3 h, at 10 µM, stronger effect = lower value, 100 = same GFP as DMSO wells. (In flow cytometry, cells or beads pass a laser one at a time.)
Assay [2] in a line: yeast TOR pathway reporter LAP4-GFP change – cell-based, cherry picks, flow cytometry, mother/daughter gates, confirmation (AID 2271;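 active = GFP response above 150% of the DMSO control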;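 note: ratio of sample to DMSO plate mean so 100% equals DMSO level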). Conditions: S. cerevisiae LAP4-GFP strain, 3 h, at 10 µM, stronger effect = higher value, 100 means same as DMSO control. An outline of the steps:
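Material: Alexa Fluor 633-labelled Saccharomyces cerevisiae GFP-fusion strain, single-plex | Amount: Yeast cells seeded at OD600 of 0.2 | Buffer or medium: SC growth medium | Schedule: 3 h exposure, 30 °C | Measured by: HT flow cytometry, GFP fluorescence channel | Evaluation: % GFP response vs DMSO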

Assay [3] in a line: TOR pathway reporter MEP2-GFP, retest of hits – S. cerevisiae, flow cytometry GFP, cherry picks, confirmation (AID 2272;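 active = GFP response above 150% of the DMSO control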;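 note: ratio of well signal to plate DMSO mean so 100% equals DMSO level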). Conditions: S. cerevisiae MEP2-GFP strain, 3 h, at 10 µM, stronger effect = higher value.
Assay [4] can be described thus: yeast AGP1-GFP fluorescence change, single-dose – cell-based, flow cytometry, S. cerevisiae, cherry picks, confirmation (AID 2273).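 Note: median GFP channel fluorescence over the whole cell population gate.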 Conditions: S. cerevisiae AGP1-GFP strain, 3 h, at 10 µM.
Assay [5] is described as follows: TOR pathway CIT2 reporter hit retest – S. cerevisiae, GFP fusion, cherry picks, mother/daughter gates, confirmation (AID 2274). Conditions: S. cerevisiae CIT2-GFP strain, flow cytometry, 3 h, at 10 µM, stronger effect = higher value.
Where [6] appears, read: measured here: daughter cell gate.
The mark [7] stands for this setting: measured here: mother cell gate.
The mark [8] stands for this setting: measured here: daughter cell gate response.
[9] abbreviates: measured here: mother cell gate response.

As for `Cc1ccc(/C=C/C(=O)c2ccc(C)cc2)cc1`, the GFP response vs DMSO in assay [1] is 97.2% (inactive); in assay [1] (setting [6]) it was 96.2%; in assay [1] (setting [7]), 99.3%; in assay [3] it was 99.5% (inactive). Moreover, the GFP response relative to DMSO in assay [2] is 98.8% (inactive); in assay [2] (setting [8]) it was 99.3%; in assay [2] (setting [9]), 96.5%. Besides, the GFP response, % of DMSO is 98.2% (inactive) in assay [4], 102% (inactive) in assay [5], 102% in assay [5] (setting [6]) and 103% in assay [5] (setting [7]).

With `CC(=O)c1cc(NC(=O)c2ccc(C)cc2)c(=O)oc1C`, the GFP response vs DMSO in assay [1] is 96.6% (inactive); in assay [1] (setting [6]), 97.5%; in assay [1] (setting [7]), 96%; in assay [3], 104% (inactive). Further, the GFP response relative to DMSO was 105% (inactive) in assay [2], 104% in assay [2] (setting [8]) and 104% in assay [2] (setting [9]). The GFP response, % of DMSO in assay [4] was 94.3% (inactive); in assay [5] it was 99.3% (inactive); in assay [5] (setting [6]) it was 100%; in assay [5] (setting [7]), 96.8%.

As for `O=C(NCC(c1ccc(F)cc1)N1CCOCC1)c1cc(F)c(F)c(F)c1F` (stereo unspecified), the GFP response vs DMSO in assay [1] was 100% (inactive); in assay [1] (setting [6]) it was 99.6%; in assay [1] (setting [7]), 101%; in assay [3], 101% (inactive). The values for the GFP response relative to DMSO in assay [2], in assay [2] (setting [8]) and in assay [2] (setting [9]) were 102% (inactive), 102% and 102%, respectively. The GFP response, % of DMSO is 102% (inactive) in assay [4], 102% (inactive) in assay [5], 101% in assay [5] (setting [6]) and 101% in assay [5] (setting [7]).

Take `O=C(c1ccccc1)c1ccccc1N1C(=O)C=CC1=O`: the GFP response vs DMSO was 90.5% (inactive) in assay [1], 61.6% in assay [1] (setting [6]), 81.2% in assay [1] (setting [7]) and 156% (inactive) in assay [3]. The GFP response relative to DMSO in assay [2] was 266% (active); in assay [2] (setting [8]) it was 156%; in assay [2] (setting [9]), 263%. Moreover, the GFP response, % of DMSO is 129% (inactive) in assay [4], 86% (inactive) in assay [5], 95.2% in assay [5] (setting [6]) and 71.8% in assay [5] (setting [7]).

On to `COc1cc(/C=C2\N=C(C)OC2=O)cc(Cl)c1OC(C)=O`, for which the GFP response vs DMSO in assay [1] was 107% (inactive); in assay [1] (setting [6]), 109%; in assay [1] (setting [7]) it was 102%; in assay [3] it was 105% (inactive). Moreover, the GFP response relative to DMSO in assay [2] is 117% (inactive); in assay [2] (setting [8]), 115%; in assay [2] (setting [9]), 118%. Besides, the GFP response, % of DMSO in assay [4] is 99.8% (inactive); in assay [5], 108% (inactive); in assay [5] (setting [6]), 112%; in assay [5] (setting [7]), 103%.

For the compound `CCOc1ccccc1NC(=O)c1nc(S(=O)(=O)Cc2cccc(C)c2)ncc1Cl`, the GFP response vs DMSO is 101% (inactive) in assay [1], 100% in assay [1] (setting [6]), 101% in assay [1] (setting [7]) and 100% (inactive) in assay [3]. The GFP response relative to DMSO is 101% (inactive) in assay [2], 102% in assay [2] (setting [8]) and 103% in assay [2] (setting [9]). Moreover, the GFP response, % of DMSO in assay [4] was 101% (inactive); in assay [5], 97.8% (inactive); in assay [5] (setting [6]) it was 96.5%; in assay [5] (setting [7]), 98.7%.

As for `Clc1ccc(N=c2ssnc2Cl)cc1`, the GFP response vs DMSO was 97.8% (inactive) in assay [1], 99.2% in assay [1] (setting [6]), 92.9% in assay [1] (setting [7]) and 107% (inactive) in assay [3]. The GFP response relative to DMSO is 154% (active) in assay [2], 139% in assay [2] (setting [8]) and 161% in assay [2] (setting [9]). The GFP response, % of DMSO in assay [4] was 97.4% (inactive); in assay [5], 104% (inactive); in assay [5] (setting [6]) it was 105%; in assay [5] (setting [7]) it was 99.8%.

In the case of `COc1ccc(C2CC(c3ccccc3)=NN2S(=O)(=O)c2ccc(C)cc2)c(OC)c1` (stereo unspecified), the GFP response vs DMSO in assay [1] was 102% (inactive); in assay [1] (setting [6]), 98.8%; in assay [1] (setting [7]), 100%; in assay [3] it was 103% (inactive). Also, the GFP response relative to DMSO is 102% (inactive) in assay [2], 99.1% in assay [2] (setting [8]) and 104% in assay [2] (setting [9]). Moreover, the GFP response, % of DMSO in assay [4] was 101% (inactive); in assay [5], 102% (inactive); in assay [5] (setting [6]), 99.2%; in assay [5] (setting [7]), 99.3%.

For `C/C(=N/NC(=O)c1ccc(C(C)(C)C)cc1)c1ccccn1`, the GFP response vs DMSO in assay [1] was 110% (inactive); in assay [1] (setting [6]), 107%; in assay [1] (setting [7]), 101%; in assay [3] it was 126% (inactive). For the same compound, the GFP response relative to DMSO in assay [2] is 231% (active); in assay [2] (setting [8]), 197%; in assay [2] (setting [9]), 209%. In addition, the GFP response, % of DMSO is 90% (inactive) in assay [4], 112% (inactive) in assay [5], 115% in assay [5] (setting [6]) and 98.2% in assay [5] (setting [7]).

Regarding `COc1cc(/C=C2\C(=O)N(CCC#N)N=C2C)c(Br)cc1OC(C)C`, the GFP response vs DMSO is 105% (inactive) in assay [1], 103% in assay [1] (setting [6]), 102% in assay [1] (setting [7]) and 107% (inactive) in assay [3]. In addition, the GFP response relative to DMSO is 165% (active) in assay [2], 145% in assay [2] (setting [8]) and 168% in assay [2] (setting [9]). The GFP response, % of DMSO in assay [4] is 100% (inactive); in assay [5], 93.9% (inactive); in assay [5] (setting [6]), 94.8%; in assay [5] (setting [7]), 90.2%.

With `Cc1ccc(C=C2C(Cl)=C(Cl)C(Cl)=C2Cl)cc1`, the GFP response vs DMSO is 103% (inactive) in assay [1], 102% in assay [1] (setting [6]), 97.7% in assay [1] (setting [7]) and 114% (inactive) in assay [3]. Further, the GFP response relative to DMSO was 148% (inactive) in assay [2], 139% in assay [2] (setting [8]) and 161% in assay [2] (setting [9]). In addition, the GFP response, % of DMSO was 105% (inactive) in assay [4], 106% (inactive) in assay [5], 105% in assay [5] (setting [6]) and 94.7% in assay [5] (setting [7]).

For `COc1ccc(NC(=O)Nc2ccon2)c(OC)c1`, the GFP response vs DMSO was 101% (inactive) in assay [1], 102% in assay [1] (setting [6]), 99.5% in assay [1] (setting [7]) and 99% (inactive) in assay [3]. Moreover, the GFP response relative to DMSO in assay [2] is 95.7% (inactive); in assay [2] (setting [8]), 94.2%; in assay [2] (setting [9]), 95.2%. Besides, the GFP response, % of DMSO in assay [4] is 106% (inactive); in assay [5], 103% (inactive); in assay [5] (setting [6]), 99.2%; in assay [5] (setting [7]), 101%.

As to `C#CCSc1nncn1C(=O)/C=C/c1ccccc1`, the GFP response vs DMSO in assay [1] was 99.4% (inactive); in assay [1] (setting [6]), 98.6%; in assay [1] (setting [7]) it was 95%; in assay [3], 103% (inactive). The values for the GFP response relative to DMSO in assay [2], in assay [2] (setting [8]) and in assay [2] (setting [9]) were 145% (inactive), 142% and 153%, respectively. Moreover, the GFP response, % of DMSO in assay [4] is 101% (inactive); in assay [5], 103% (inactive); in assay [5] (setting [6]), 111%; in assay [5] (setting [7]), 93.7%.

On to `Cc1cccn2c(=O)c(/C=C(\C#N)C(=O)NCc3ccco3)c(N3CCCC(C)C3)nc12` (stereo unspecified), for which the GFP response vs DMSO is 99.8% (inactive) in assay [1], 99.1% in assay [1] (setting [6]), 99.5% in assay [1] (setting [7]) and 98.8% (inactive) in assay [3]. For the same compound, the GFP response relative to DMSO in assay [2] is 96.1% (inactive); in assay [2] (setting [8]), 96.6%; in assay [2] (setting [9]), 97.2%. The GFP response, % of DMSO in assay [4] is 101% (inactive); in assay [5] it was 99.7% (inactive); in assay [5] (setting [6]) it was 100%; in assay [5] (setting [7]) it was 99.7%.

With `CCCc1[nH]nc2c1C(c1ccc(OC)cc1OC)C(C#N)=C(N)O2` (stereo unspecified), the GFP response vs DMSO is 99.8% (inactive) in assay [1], 99.9% in assay [1] (setting [6]), 99.8% in assay [1] (setting [7]) and 105% (inactive) in assay [3]. Besides, the GFP response relative to DMSO in assay [2] is 92.8% (inactive); in assay [2] (setting [8]), 91.2%; in assay [2] (setting [9]), 95.1%. The GFP response, % of DMSO in assay [4] is 90.4% (inactive); in assay [5], 94% (inactive); in assay [5] (setting [6]), 89.9%; in assay [5] (setting [7]) it was 91.4%.

Regarding `O=C(N/N=C/c1ccc(OCCCF)cc1)c1cc(OCC(F)(F)F)ccc1OCC(F)(F)F`, the GFP response vs DMSO is 98% (inactive) in assay [1], 100% in assay [1] (setting [6]), 98.2% in assay [1] (setting [7]) and 102% (inactive) in assay [3]. The values for the GFP response relative to DMSO in assay [2], in assay [2] (setting [8]) and in assay [2] (setting [9]) were 97.4% (inactive), 98.7% and 101%, respectively. The GFP response, % of DMSO in assay [4] is 97.2% (inactive); in assay [5] it was 95.2% (inactive); in assay [5] (setting [6]), 94.8%; in assay [5] (setting [7]), 97.7%.
